Measurements taken from ChEMBL document CHEMBL3098028, “Synthesis and in vitro and in vivo pharmacological evaluation of new 4-aminoquinoline-based compounds” (ACS Med Chem Lett, 2013).
pIC50: −log10 of the molar value. Values after ≈ are worked out from the molar mass of the structure shown.

Experiments:
[1] = target: T1, Cytochrome P450 2B6 (Homo sapiens, UniProt P20813); test: Inhibition of CYP2B6 in human liver microsomes assessed as bupropion hydroxylation after 20 mins by LC-MS/MS analysis; type: ADME
T1 sequence (P20813 whole entry): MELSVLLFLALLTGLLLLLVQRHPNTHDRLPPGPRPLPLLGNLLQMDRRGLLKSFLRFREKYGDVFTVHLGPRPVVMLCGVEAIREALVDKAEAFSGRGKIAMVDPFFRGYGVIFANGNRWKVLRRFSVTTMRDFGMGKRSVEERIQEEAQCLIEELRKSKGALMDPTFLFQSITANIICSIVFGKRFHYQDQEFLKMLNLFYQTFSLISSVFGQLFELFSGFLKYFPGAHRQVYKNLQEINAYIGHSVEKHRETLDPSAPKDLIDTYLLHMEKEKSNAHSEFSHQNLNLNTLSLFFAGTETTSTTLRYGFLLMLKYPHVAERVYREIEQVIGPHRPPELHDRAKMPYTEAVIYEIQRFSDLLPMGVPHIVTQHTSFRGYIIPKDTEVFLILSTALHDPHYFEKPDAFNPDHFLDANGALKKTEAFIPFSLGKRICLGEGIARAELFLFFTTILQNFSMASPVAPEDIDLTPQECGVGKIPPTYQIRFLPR

[2] = system: Plasmodium falciparum; test: Antiplasmodial activity against chloroquine-resistant Plasmodium falciparum K1 after 24 hrs by [3H]hypoxanthine incorporation assay; type: functional, organism-based
Method in brief: (§1)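 Antiplasmodial testing was done at the Swiss Tropical and Public Health Institute. Chloroquine, the reference drug, was tested as its diphosphate salt.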

[3] = system: CHO; test: Cytotoxicity against CHO cells; type: cell-based; details: Cricetulus griseus
[4] = system: Plasmodium falciparum; test: Antiplasmodial activity against chloroquine-resistant Plasmodium falciparum W2 after 24 hrs by [3H]hypoxanthine incorporation assay; type: functional, organism-based; method in brief: as §1
[5] = target: T2, Cytochrome P450 2A6 (Homo sapiens, UniProt P11509); test: Inhibition of CYP2A6 in human liver microsomes assessed as coumarin 7-hydroxylation after 20 mins by LC-MS/MS analysis; type: ADME
T2 sequence (P11509 whole entry): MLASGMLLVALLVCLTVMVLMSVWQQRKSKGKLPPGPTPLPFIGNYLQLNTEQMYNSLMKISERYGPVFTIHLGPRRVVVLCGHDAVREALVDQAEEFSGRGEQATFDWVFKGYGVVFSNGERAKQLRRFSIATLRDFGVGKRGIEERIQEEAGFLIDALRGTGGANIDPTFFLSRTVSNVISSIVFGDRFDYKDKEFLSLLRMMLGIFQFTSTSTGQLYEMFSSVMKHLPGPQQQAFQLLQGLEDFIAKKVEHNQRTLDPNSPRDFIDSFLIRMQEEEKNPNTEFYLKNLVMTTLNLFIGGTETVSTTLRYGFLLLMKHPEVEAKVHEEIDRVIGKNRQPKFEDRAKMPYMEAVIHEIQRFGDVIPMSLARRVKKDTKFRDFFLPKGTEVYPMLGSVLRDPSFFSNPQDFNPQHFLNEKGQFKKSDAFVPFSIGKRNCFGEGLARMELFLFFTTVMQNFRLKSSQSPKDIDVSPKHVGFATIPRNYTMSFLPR

[6] = Kinetic solubility of the compound in phosphate buffered saline at pH 7.4 after 2 hrs by HPLC analysis; type: physicochemical; details: read-out: Kinetic_solubility
[7] = system: Plasmodium falciparum; test: Antiplasmodial activity against chloroquine-sensitive Plasmodium falciparum 3D7 after 24 hrs by [3H]hypoxanthine incorporation assay; type: functional, organism-based; method in brief: as §1
[8] = system: Plasmodium falciparum; test: Resistance index, ratio of IC50 for chloroquine-resistant Plasmodium falciparum K1 to IC50 for chloroquine-sensitive Plasmodium falciparum 3D7; type: functional
[9] = target: Cytochrome P450 2C9 (Homo sapiens, UniProt P11712); test: Inhibition of CYP2C9 in human liver microsomes assessed as diclofenac 4'-hydroxylation after 20 mins by LC-MS/MS analysis; type: ADME
Chain of Cytochrome P450 2C9 (P11712 whole entry): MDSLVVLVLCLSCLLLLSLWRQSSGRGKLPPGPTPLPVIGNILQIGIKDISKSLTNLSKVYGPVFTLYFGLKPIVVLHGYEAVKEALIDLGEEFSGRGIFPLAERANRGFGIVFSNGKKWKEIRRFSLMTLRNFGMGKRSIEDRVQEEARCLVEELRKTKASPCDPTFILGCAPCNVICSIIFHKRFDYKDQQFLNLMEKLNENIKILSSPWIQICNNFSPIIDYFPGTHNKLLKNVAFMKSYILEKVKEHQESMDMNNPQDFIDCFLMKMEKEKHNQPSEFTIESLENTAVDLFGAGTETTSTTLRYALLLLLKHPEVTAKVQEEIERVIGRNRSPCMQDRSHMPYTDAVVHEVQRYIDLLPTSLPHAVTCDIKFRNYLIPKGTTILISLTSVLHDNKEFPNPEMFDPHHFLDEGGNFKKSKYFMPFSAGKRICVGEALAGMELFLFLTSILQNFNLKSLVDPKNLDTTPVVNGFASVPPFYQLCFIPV

[10] = target: Cytochrome P450 2E1 (Homo sapiens, UniProt P05181); test: Inhibition of CYP2E1 in human liver microsomes assessed as chlorzoxazone 6-hydroxylation after 20 mins by LC-MS/MS analysis; type: ADME
Chain of Cytochrome P450 2E1 (P05181 whole entry): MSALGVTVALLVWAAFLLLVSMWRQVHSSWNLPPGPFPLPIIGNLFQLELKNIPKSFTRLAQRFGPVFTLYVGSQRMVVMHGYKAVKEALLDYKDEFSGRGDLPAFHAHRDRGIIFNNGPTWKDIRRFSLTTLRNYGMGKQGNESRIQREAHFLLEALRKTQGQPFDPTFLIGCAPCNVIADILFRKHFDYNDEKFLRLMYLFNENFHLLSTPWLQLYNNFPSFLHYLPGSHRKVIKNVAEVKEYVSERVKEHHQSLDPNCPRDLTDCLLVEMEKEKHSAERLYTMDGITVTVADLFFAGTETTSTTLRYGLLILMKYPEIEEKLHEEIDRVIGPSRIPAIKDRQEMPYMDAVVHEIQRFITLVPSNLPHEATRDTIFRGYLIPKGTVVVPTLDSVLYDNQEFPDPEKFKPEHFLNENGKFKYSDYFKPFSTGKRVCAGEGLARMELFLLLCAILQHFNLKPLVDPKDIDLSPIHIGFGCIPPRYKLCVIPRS

[11] = target: T3, Cytochrome P450 1A2 (Homo sapiens, UniProt P05177); test: Inhibition of CYP1A2 in human liver microsomes assessed as phenacetin O-deethylation after 20 mins by LC-MS/MS analysis; type: ADME
T3 sequence (P05177 whole entry): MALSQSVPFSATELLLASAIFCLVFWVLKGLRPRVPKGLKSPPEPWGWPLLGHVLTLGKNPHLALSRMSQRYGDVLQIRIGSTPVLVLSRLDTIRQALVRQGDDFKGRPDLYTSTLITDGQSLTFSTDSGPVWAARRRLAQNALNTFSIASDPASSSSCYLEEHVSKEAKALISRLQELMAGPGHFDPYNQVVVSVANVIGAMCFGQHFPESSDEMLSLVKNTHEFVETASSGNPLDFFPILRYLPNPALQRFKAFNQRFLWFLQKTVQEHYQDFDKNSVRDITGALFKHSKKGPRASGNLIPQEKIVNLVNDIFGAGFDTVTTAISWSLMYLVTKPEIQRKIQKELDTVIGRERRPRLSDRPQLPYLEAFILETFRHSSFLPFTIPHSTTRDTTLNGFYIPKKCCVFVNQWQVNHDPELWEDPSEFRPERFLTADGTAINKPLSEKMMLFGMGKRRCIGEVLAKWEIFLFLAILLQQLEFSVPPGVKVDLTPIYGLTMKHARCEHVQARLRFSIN

[12] = target: Cytochrome P450 2D6 (Homo sapiens, UniProt P10635); test: Inhibition of CYP2D6 in human liver microsomes assessed as bufuralol 1'-hydroxylation after 20 mins by LC-MS/MS analysis; type: ADME
Chain of Cytochrome P450 2D6 (P10635 whole entry): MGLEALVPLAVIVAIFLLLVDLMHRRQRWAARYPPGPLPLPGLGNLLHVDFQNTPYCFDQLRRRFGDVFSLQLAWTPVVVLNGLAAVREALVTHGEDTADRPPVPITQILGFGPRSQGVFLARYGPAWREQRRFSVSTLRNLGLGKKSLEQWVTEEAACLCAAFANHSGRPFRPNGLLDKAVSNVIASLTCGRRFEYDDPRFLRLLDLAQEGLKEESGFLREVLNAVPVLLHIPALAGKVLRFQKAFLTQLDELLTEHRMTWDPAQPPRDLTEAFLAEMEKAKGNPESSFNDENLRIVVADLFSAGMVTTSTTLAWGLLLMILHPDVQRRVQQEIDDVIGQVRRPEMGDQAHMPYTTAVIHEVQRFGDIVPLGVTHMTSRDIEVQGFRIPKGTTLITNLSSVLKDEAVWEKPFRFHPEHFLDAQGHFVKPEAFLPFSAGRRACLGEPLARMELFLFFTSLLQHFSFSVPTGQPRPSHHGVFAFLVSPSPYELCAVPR

[13] = target: Cytochrome P450 2C19 (Homo sapiens, UniProt P33261); test: Inhibition of CYP2C19 in human liver microsomes assessed as S-mephenytoin 4'-hydroxylation after 20 mins by LC-MS/MS analysis; type: ADME
Chain of Cytochrome P450 2C19 (P33261 whole entry): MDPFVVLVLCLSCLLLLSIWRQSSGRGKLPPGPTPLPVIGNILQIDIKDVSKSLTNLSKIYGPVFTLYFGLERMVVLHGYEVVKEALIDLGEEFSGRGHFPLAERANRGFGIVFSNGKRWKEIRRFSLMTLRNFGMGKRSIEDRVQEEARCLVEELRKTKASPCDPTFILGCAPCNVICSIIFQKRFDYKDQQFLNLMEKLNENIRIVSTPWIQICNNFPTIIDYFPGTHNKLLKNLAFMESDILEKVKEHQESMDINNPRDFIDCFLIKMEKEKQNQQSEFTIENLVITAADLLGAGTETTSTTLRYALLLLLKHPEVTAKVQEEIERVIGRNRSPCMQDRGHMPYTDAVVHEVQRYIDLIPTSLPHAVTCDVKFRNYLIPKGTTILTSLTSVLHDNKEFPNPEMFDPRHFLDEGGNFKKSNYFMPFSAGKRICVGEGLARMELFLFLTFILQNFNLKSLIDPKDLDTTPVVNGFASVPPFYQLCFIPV

[14] = target: Cytochrome P450 3A4 (Homo sapiens, UniProt P08684); test: Inhibition of CYP3A4 in human liver microsomes assessed as midazolam 1'-hydroxylation and testosterone 6beta-hydroxylation after 20 mins by LC-MS/MS analysis; type: ADME
Chain of Cytochrome P450 3A4 (P08684 whole entry): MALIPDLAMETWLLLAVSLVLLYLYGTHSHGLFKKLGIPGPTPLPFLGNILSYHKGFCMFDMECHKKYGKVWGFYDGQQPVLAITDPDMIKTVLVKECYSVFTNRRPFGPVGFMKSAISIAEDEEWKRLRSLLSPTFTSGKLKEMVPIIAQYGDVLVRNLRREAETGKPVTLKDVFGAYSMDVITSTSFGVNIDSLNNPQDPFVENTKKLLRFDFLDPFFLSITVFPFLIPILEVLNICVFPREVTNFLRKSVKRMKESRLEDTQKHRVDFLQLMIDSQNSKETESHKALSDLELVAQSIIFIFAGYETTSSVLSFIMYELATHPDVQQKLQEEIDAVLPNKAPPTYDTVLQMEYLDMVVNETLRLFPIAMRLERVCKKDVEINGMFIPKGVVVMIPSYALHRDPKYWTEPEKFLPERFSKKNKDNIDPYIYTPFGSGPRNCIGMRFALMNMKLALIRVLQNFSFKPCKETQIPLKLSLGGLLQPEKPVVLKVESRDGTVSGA

[15] = Kinetic solubility of the compound in 0.01 M HCl at pH 2 after 2 hrs by HPLC analysis; type: physicochemical; details: read-out: Kinetic_solubility
[16] = target: T4, Cytochrome P450 2C8 (Homo sapiens, UniProt P10632); test: Inhibition of CYP2C8 in human liver microsomes assessed as paclitaxel 6alpha-hydroxylation after 20 mins by LC-MS/MS analysis; type: ADME
T4 sequence (P10632 whole entry): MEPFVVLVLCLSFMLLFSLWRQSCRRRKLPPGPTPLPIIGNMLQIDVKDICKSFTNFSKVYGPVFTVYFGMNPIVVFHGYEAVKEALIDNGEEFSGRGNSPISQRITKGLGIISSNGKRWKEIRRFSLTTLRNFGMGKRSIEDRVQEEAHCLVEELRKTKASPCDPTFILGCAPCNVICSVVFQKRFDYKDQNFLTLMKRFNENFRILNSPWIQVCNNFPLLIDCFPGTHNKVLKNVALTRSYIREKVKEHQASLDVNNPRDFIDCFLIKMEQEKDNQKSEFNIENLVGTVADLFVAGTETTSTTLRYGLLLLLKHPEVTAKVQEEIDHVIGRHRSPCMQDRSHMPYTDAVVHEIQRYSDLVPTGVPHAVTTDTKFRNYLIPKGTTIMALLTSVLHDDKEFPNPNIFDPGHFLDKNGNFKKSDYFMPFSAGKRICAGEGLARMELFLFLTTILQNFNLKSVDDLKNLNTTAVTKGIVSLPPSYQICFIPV

[17] = Drug metabolism in hepatocytes (unknown origin) assessed as 2-(5-((4-chlorophenyl)(2-(7-chloroquinolin-4-ylamino)ethylamino)methyl)-1H-tetrazol-1-yl)-2-methylpropan-1-ol level at 5 uM after 6 hrs by LC-MS/MS analysis; type: ADME, cell-based, Hepatocyte
[18] = system: Mus musculus; test: AUC (0 to infinity) in C57BL/6 mouse at 5 mg/kg, iv; type: ADME, organism-based, Plasma; set-up: dose 5 mg/kg, route intravenous, time infinity; details: in vivo
Method in brief: (§2)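 Healthy male C57/BL6 mice received a single intravenous dose (2.5 or 5.0 mg/kg) or oral dose (20 or 40 mg/kg). Plasma concentrations were followed over time to give AUC0-∞ in min·μmol/L, alongside t1/2, CL, Vd, Vss, Cmax, Tmax and oral bioavailability. Values are means of five animals.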

[19] = system: Plasmodium berghei; test: Antimalarial activity against Plasmodium berghei ANKA infected in C57BL/6 mouse assessed as reduction in parasitemia at 20 mg/kg, po qd for 4 days measured on day 7 by light microscopic analysis relative to control; type: functional; set-up: scale not given: the % may be the effect or the level left
Method in brief: (§3)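 Male C57/BL6 mice were infected with P. berghei ANKA and dosed orally once daily for four days at 1, 10, 5 or 20 mg/kg, with 5 mice per dose group. The negative control received blank formulation solution. Blood smears were taken on days 3, 5 and 7, and parasitemia was read by light microscopy. The result is % parasitemia reduction on day 7 versus placebo.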

[20] = system: Liver microsome; test: Drug metabolism in human liver microsomes assessed as 2-(5-((4-chlorophenyl)(2-(7-chloroquinolin-4-ylamino)ethylamino)methyl)-1H-tetrazol-1-yl)-2-methylpropan-1-ol level at 5 uM after 1 hr by LC-MS/MS analysis; type: ADME
[21] = Drug metabolism in hepatocytes (unknown origin) assessed as 4-(2-((1-tert-butyl-1H-tetrazol-5-yl)(4-chlorophenyl)methylamino)ethylamino)-7-chloroquinoline 1-oxide level at 5 uM after 6 hrs by LC-MS/MS analysis; type: ADME, cell-based, Hepatocyte
[22] = system: Liver microsome; test: Drug metabolism in rat liver microsomes assessed as 2-(5-((4-chlorophenyl)(2-(7-chloroquinolin-4-ylamino)ethylamino)methyl)-1H-tetrazol-1-yl)-2-methylpropan-1-ol level at 5 uM after 1 hr by LC-MS/MS analysis; type: ADME
[23] = system: Plasmodium berghei; test: Antimalarial activity against Plasmodium berghei ANKA infected in C57BL/6 mouse assessed as reduction in parasitemia at 10 mg/kg, po qd for 4 days measured on day 7 by light microscopic analysis relative to control; type: functional; set-up: scale not given: the % may be the effect or the level left; method in brief: as §3
[24] = system: Mus musculus; test: AUC (0 to infinity) in C57BL/6 mouse at 20 mg/kg, po; type: ADME, organism-based, Plasma; set-up: time infinity, dose 20 mg/kg, route oral; details: in vivo; method in brief: as §2
[25] = system: Plasmodium berghei; test: Antimalarial activity against Plasmodium berghei ANKA infected in C57BL/6 mouse assessed as reduction in parasitemia at 5 mg/kg, po qd for 4 days measured on day 7 by light microscopic analysis relative to control; type: functional; set-up: scale not given: the % may be the effect or the level left; method in brief: as §3
[26] = Hepatic extraction ratio in human liver microsomes at 1 uM after 40 mins; type: ADME; details: read-out: ERH
[27] = system: Plasmodium berghei; test: Antimalarial activity against Plasmodium berghei ANKA infected in C57BL/6 mouse assessed as reduction in parasitemia at 1 mg/kg, po qd for 4 days measured on day 7 by light microscopic analysis relative to control; type: functional; set-up: scale not given: the % may be the effect or the level left; method in brief: as §3
[28] = Hepatic extraction ratio in mouse liver microsomes at 1 uM after 40 mins; type: ADME, Microsome; details: read-out: ERH
[29] = system: Mus musculus; test: AUC (0 to infinity) in C57BL/6 mouse at 40 mg/kg, po; type: ADME, organism-based, Plasma; set-up: time infinity, dose 40 mg/kg, route oral; details: in vivo; method in brief: as §2
[30] = system: Liver microsome; test: Drug metabolism in human liver microsomes assessed as 4-(2-((1-tert-butyl-1H-tetrazol-5-yl)(4-chlorophenyl)methylamino)ethylamino)-7-chloroquinoline 1-oxide level at 5 uM after 1 hr by LC-MS/MS analysis; type: ADME
[31] = system: Liver microsome; test: Drug metabolism in rat liver microsomes assessed as 4-(2-((1-tert-butyl-1H-tetrazol-5-yl)(4-chlorophenyl)methylamino)ethylamino)-7-chloroquinoline 1-oxide level at 5 uM after 1 hr by LC-MS/MS analysis; type: ADME
[32] = system: Mus musculus; test: AUC (0 to infinity) in C57BL/6 mouse at 2.5 mg/kg, iv; type: ADME, organism-based, Plasma; set-up: time infinity, dose 2.5 mg/kg, route intravenous; details: in vivo; method in brief: as §2

Structure (SMILES): Cc1ccc(C(NCCNc2ccnc3cc(Cl)ccc23)c2nnnn2C(C)(C)C)cc1 (stereo not drawn)
- pIC50 [1]: < 4.70
- pIC50 [2]: 8.70
- pIC50 [3]: 3.73
- pIC50 [4]: 7.51
- pIC50 [5]: < 4.70
- solubility kinetic at 2 h [6]: 39.6 µM (≈ 17.8 µg/mL)
- pIC50 [7]: 9.00
- Ratio IC50 [8]: 2
- pIC50 [9]: 4.99
- pIC50 [10]: < 4.70
- pIC50 [11]: < 4.70
- pIC50 [12]: 5.01
- pIC50 [13]: < 4.70
- pIC50 [14]: 6.77
- solubility kinetic at 2 h [15]: 127 µM (≈ 57.1 µg/mL)
- pIC50 [16]: 5.40

Structure (SMILES): CC(C)(C)n1nnnc1C(NCCNc1ccnc2cc(Cl)ccc12)c1ccc(Cl)c(Cl)c1 (stereo not drawn)
- Drug metabolism [17]: Active
- AUC [18]: 222 µmol·min/L
- pIC50 [2]: 8.10
- pIC50 [3]: 4.98
- Activity [19]: 44.5%
- Drug metabolism [20]: Active
- Drug metabolism [21]: Active
- pIC50 [4]: 7.52
- solubility kinetic at 2 h [6]: 25 µM (≈ 12.6 µg/mL)
- pIC50 [7]: 9.40
- Drug metabolism [22]: Active
- Activity [23]: 41.4%
- Ratio IC50 [8]: 20
- AUC [24]: 256 µmol·min/L
- Activity [25]: 46.9%
- hepatic extraction ratio at 40 min, 1 µM [26]: > 0.8
- Activity [27]: 22.7%
- hepatic extraction ratio at 40 min, 1 µM [28]: > 0.8
- AUC [29]: 287 µmol·min/L
- solubility kinetic at 2 h [15]: 194 µM (≈ 97.9 µg/mL)
- Drug metabolism [30]: Active
- Drug metabolism [31]: Active
- AUC [32]: 104 µmol·min/L

Structure (SMILES): CC(C)(C)n1nnnc1C(NCCCNc1ccnc2cc(Cl)ccc12)c1ccccc1 (stereo not drawn)
- pIC50 [2]: 7.57
- pIC50 [4]: 7.41
- pIC50 [7]: 8.70
- Ratio IC50 [8]: 13.5
